Reference: ChEMBL document CHEMBL4190234, “Design, synthesis and anticancer activity of new monastrol analogues bearing 1,3,4-oxadiazole moiety” (Eur J Med Chem, 2017)

Key:
Assay type in all cases: functional
SF-295 = assay: Growth inhibition of human SF295 cells at 10 uM incubated for 48 hrs by sulforhodamine B assay relative to control; settings: SF-295, 48 h, read-out: GI
Procedure, shortened: (§1)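 NCI single-dose screen: cells grown in RPMI 1640 with 5% FBS and 2 mM L-glutamine, plated at 5,000–40,000 cells/well and preincubated 24 h at 37 °C, 5% CO2. Compounds taken from DMSO stock and tested at final 10 µM for 48 h. Cells fixed with TCA, stained with 0.4% SRB, absorbance read at 515 nm. Percentage growth calculated against untreated controls; controls held DMSO at the same dilution.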

K562 = assay: Growth inhibition of human K562 cells at 10 uM incubated for 48 hrs by sulforhodamine B assay relative to control; settings: K562, 48 h, read-out: GI
Procedure, shortened: (§2)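 Single-dose screen at 10 μM final: cells in RPMI 1640, 5% FBS, 2 mM L-glutamine, plated 5,000–40,000/well, preincubated 24 h at 37°C, 5% CO2; drug 48 h; adherent cells fixed with 10% TCA, suspension cells with 16% TCA; SRB stain, absorbance 515 nm; percentage growth versus untreated control, with time-zero plates.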

MOLT-4 = assay: Growth inhibition of human MOLT4 cells at 10 uM incubated for 48 hrs by sulforhodamine B assay relative to control; settings: MOLT-4, 48 h, read-out: GI; procedure, shortened: as §2
SK-MEL-2 = assay: Growth inhibition of human SK-MEL-2 cells at 10 uM incubated for 48 hrs by sulforhodamine B assay relative to control; settings: SK-MEL-2, 48 h, read-out: GI; procedure, shortened: as §1
UO-31 = assay: Growth inhibition of human UO31 cells at 10 uM incubated for 48 hrs by sulforhodamine B assay relative to control; settings: UO-31, 48 h, read-out: GI; procedure, shortened: as §1
SF-268 = assay: Growth inhibition of human SF268 cells at 10 uM incubated for 48 hrs by sulforhodamine B assay relative to control; settings: SF-268, 48 h, read-out: GI; procedure, shortened: as §1
OVCAR-5 = assay: Growth inhibition of human OVCAR5 cells at 10 uM incubated for 48 hrs by sulforhodamine B assay relative to control; settings: OVCAR-5, 48 h, read-out: GI; procedure, shortened: as §2
OVCAR-4 = assay: Growth inhibition of human OVCAR4 cells at 10 uM incubated for 48 hrs by sulforhodamine B assay relative to control; settings: OVCAR-4, 48 h, read-out: GI; procedure, shortened: as §2
ACHN = assay: Growth inhibition of human ACHN cells at 10 uM incubated for 48 hrs by sulforhodamine B assay relative to control; settings: read-out: GI; procedure, shortened: as §2
A498 = assay: Growth inhibition of human A498 cells at 10 uM incubated for 48 hrs by sulforhodamine B assay relative to control; settings: A498, 48 h, read-out: GI; procedure, shortened: as §2
NCI-H226 = assay: Growth inhibition of human NCI-H226 cells at 10 uM incubated for 48 hrs by sulforhodamine B assay relative to control; settings: NCI-H226, 48 h, read-out: GI; procedure, shortened: as §2
Malme-3M = assay: Growth inhibition of human MALME-3M cells at 10 uM incubated for 48 hrs by sulforhodamine B assay relative to control; settings: read-out: GI; procedure, shortened: as §2
SNB-75 = assay: Growth inhibition of human SNB75 cells at 10 uM incubated for 48 hrs by sulforhodamine B assay relative to control; settings: SNB-75, 48 h, read-out: GI; procedure, shortened: as §1
SF-539 = assay: Growth inhibition of human SF539 cells at 10 uM incubated for 48 hrs by sulforhodamine B assay relative to control; settings: SF-539, 48 h, read-out: GI; procedure, shortened: as §1
SR = assay: Growth inhibition of human SR cells at 10 uM incubated for 48 hrs by sulforhodamine B assay relative to control; settings: read-out: GI; procedure, shortened: as §1
SN12C = assay: Growth inhibition of human SN12C cells at 10 uM incubated for 48 hrs by sulforhodamine B assay relative to control; settings: read-out: GI; procedure, shortened: as §1
NCI-H460 = assay: Growth inhibition of human NCI-H460 cells at 10 uM incubated for 48 hrs by sulforhodamine B assay relative to control; settings: NCI-H460, 48 h, read-out: GI; procedure, shortened: as §2
HOP-92 = assay: Growth inhibition of human HOP92 cells at 10 uM incubated for 48 hrs by sulforhodamine B assay relative to control; settings: HOP-92, 48 h, read-out: GI; procedure, shortened: as §2
SW-620 = assay: Growth inhibition of human SW620 cells at 10 uM incubated for 48 hrs by sulforhodamine B assay relative to control; settings: SW-620, 48 h, read-out: GI; procedure, shortened: as §1
NCI-H322M = assay: Growth inhibition of human NCI-H322M cells at 10 uM incubated for 48 hrs by sulforhodamine B assay relative to control; settings: read-out: GI; procedure, shortened: as §2
IGROV-1 = assay: Growth inhibition of human IGROV1 cells at 10 uM incubated for 48 hrs by sulforhodamine B assay relative to control; settings: IGROV-1, 48 h, read-out: GI; procedure, shortened: as §2
PC-3 = assay: Growth inhibition of human PC3 cells at 10 uM incubated for 48 hrs by sulforhodamine B assay relative to control; settings: PC-3, 48 h, read-out: GI; procedure, shortened: as §2
M14 = assay: Growth inhibition of human M14 cells at 10 uM incubated for 48 hrs by sulforhodamine B assay relative to control; settings: M14, 48 h, read-out: GI; procedure, shortened: as §2
EKVX = assay: Growth inhibition of human EKVX cells at 10 uM incubated for 48 hrs by sulforhodamine B assay relative to control; settings: read-out: GI; procedure, shortened: as §2
HCT-116 = assay: Growth inhibition of human HCT116 cells at 10 uM incubated for 48 hrs by sulforhodamine B assay relative to control; settings: HCT-116, 48 h, read-out: GI; procedure, shortened: as §2
MDA-MB-468 = assay: Growth inhibition of human MDA-MB-468 cells at 10 uM incubated for 48 hrs by sulforhodamine B assay relative to control; settings: MDA-MB-468, 48 h, read-out: GI; procedure, shortened: as §2
CAKI-1 = assay: Growth inhibition of human Caki1 cells at 10 uM incubated for 48 hrs by sulforhodamine B assay relative to control; settings: CAKI-1, 48 h, read-out: GI; procedure, shortened: as §2
NCI/ADR-RES = assay: Growth inhibition of human NCI/ADR-RES cells at 10 uM incubated for 48 hrs by sulforhodamine B assay relative to control; settings: read-out: GI; procedure, shortened: as §2
MDA-MB-231 = assay: Growth inhibition of human MDA-MB-231 cells at 10 uM incubated for 48 hrs by sulforhodamine B assay relative to control; settings: MDA-MB-231, 48 h, read-out: GI; procedure, shortened: as §2
RPMI-8226 = assay: Growth inhibition of human RPMI8226 cells at 10 uM incubated for 48 hrs by sulforhodamine B assay relative to control; settings: RPMI-8226, 48 h, read-out: GI; procedure, shortened: as §2
UACC-257 = assay: Growth inhibition of human UACC257 cells at 10 uM incubated for 48 hrs by sulforhodamine B assay relative to control; settings: UACC-257, 48 h, read-out: GI; procedure, shortened: as §1

Row | Compound | inhibition of growth at 10 µM (SF-295) [%] | inhibition of growth at 10 µM (K562) [%] | inhibition of growth at 10 µM (MOLT-4) [%] | inhibition of growth at 10 µM (SK-MEL-2) [%] | inhibition of growth at 10 µM (UO-31) [%] | inhibition of growth at 10 µM (SF-268) [%] | inhibition of growth at 10 µM (OVCAR-5) [%] | inhibition of growth at 10 µM (OVCAR-4) [%] | inhibition of growth at 10 µM (ACHN) [%] | inhibition of growth at 10 µM (A498) [%] | inhibition of growth at 10 µM (NCI-H226) [%] | inhibition of growth at 10 µM (Malme-3M) [%] | inhibition of growth at 10 µM (SNB-75) [%] | inhibition of growth at 10 µM (SF-539) [%] | inhibition of growth at 10 µM (SR) [%] | inhibition of growth at 10 µM (SN12C) [%] | inhibition of growth at 10 µM (NCI-H460) [%] | inhibition of growth at 10 µM (HOP-92) [%] | inhibition of growth at 10 µM (SW-620) [%] | inhibition of growth at 10 µM (NCI-H322M) [%] | further results
1 | CCOC(=O)C1=C(C)NC(SCc2nnc(-c3ccc(Cl)cc3)o2)=NC1c1ccc(OC)cc1 (configuration not stated) | < 10 | < 10 | < 10 | < 10 | 20.3 | < 10 | < 10 | < 10 | < 10 | < 10 | 11.8 | < 10 | 18.9 | < 10 | 18.1 | < 10 | < 10 | 17.6 | < 10 | < 10 | inhibition of growth at 10 µM (IGROV-1): 17.8%; inhibition of growth at 10 µM (PC-3): 17.9%; inhibition of growth at 10 µM (M14): < 10%; inhibition of growth at 10 µM (EKVX): < 10%; inhibition of growth at 10 µM (HCT-116): < 10%; inhibition of growth at 10 µM (MDA-MB-468): < 10%; inhibition of growth at 10 µM (CAKI-1): 17.8%; inhibition of growth at 10 µM (NCI/ADR-RES): < 10%; inhibition of growth at 10 µM (MDA-MB-231): 10.2%; inhibition of growth at 10 µM (RPMI-8226): 18.3%; inhibition of growth at 10 µM (UACC-257): < 10%
2 | CC(=O)C1=C(C)NC(SCc2nnc(-c3ccc(Cl)cc3)o2)=NC1c1ccc(Cl)cc1 (configuration not stated) | < 10 | 11.1 | 24.4 | < 10 | 43.6 | < 10 | < 10 | < 10 | 13.5 | < 10 | 11.4 | 11.6 | 28.1 | < 10 | 37.8 | 13 | < 10 | 26.5 | < 10 | 12 | inhibition of growth at 10 µM (IGROV-1): 23.4%; inhibition of growth at 10 µM (PC-3): 31.1%; inhibition of growth at 10 µM (M14): < 10%; inhibition of growth at 10 µM (EKVX): < 10%; inhibition of growth at 10 µM (HCT-116): 25.8%; inhibition of growth at 10 µM (MDA-MB-468): 10.8%; inhibition of growth at 10 µM (CAKI-1): 21.1%; inhibition of growth at 10 µM (NCI/ADR-RES): < 10%; inhibition of growth at 10 µM (MDA-MB-231): 27%; inhibition of growth at 10 µM (RPMI-8226): 32.9%; inhibition of growth at 10 µM (UACC-257): < 10%
